Measured values taken from ChEMBL document CHEMBL5303300, “EUbOPEN Chemogenomics Library - Multiplex” (2023).
Several values for one entry are separate records, joined by “and”; a condition that tells them apart may be missing. Equal values may be shown once.

Tested on: HEK-293T
Test: Multiplex assay against HEK293T
Format: toxicity, cell-based
Conditions: human, number of replicates 2
Method in brief: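 Compound was added to live cells that had been stained at seeding with Hoechst33342, BioTracker Green Microtubule Cytoskeleton Dye, MitoTracker Red and Annexin V Alexa Fluor 680, and imaging followed on a CQ1 microscope at 37°C and 5% CO2. CellPathfinder machine-learning gating divided cells into Hoechst high-intensity objects or normal cells, normal cells into healthy, pyknosed or fragmented nuclei, and pyknosed cells into mitotic or apoptotic. Tubulin, mitochondrial-mass and membrane-permeability phenotypes are per cents of healthy-nucleus cells.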

[1] = 12 h, 1 µM, compound concentration 1 uM
[2] = 12 h, 10 µM, compound concentration 10 uM
[3] = 24 h, 1 µM, compound concentration 1 uM
[4] = 24 h, 10 µM, compound concentration 10 uM
[5] = 48 h, 1 µM, compound concentration 1 uM
[6] = 48 h, 10 µM, compound concentration 10 uM

COc1cc(N(C)c2ccnc3ccc(C(F)(F)F)cc23)cc(OC)c1OC
Population Apoptotic (%) [1]: 58% and 48% | Population Fragmented Nuclei (%) [1]: 5% and 4% | Population Healthy Nuclei (%) [1]: 81% and 79% | Population Hoechst High Intensity Objects (%) [1]: 7% and 6% | Population Membrane Permeable-Phenotype (%) [1]: 2% and 5% | Population Mitochondria Different-Phenotype (%) [1]: 13% and 17% | Population Mitotic Cells (%) [1]: 41% and 51% | Population Normal (%) [1]: 92% and 93% | Population Pyknosed Nuclei (%) [1]: 12% and 16% | Population Tubulin-Different-Phenotype (%) [1]: 50% and 48% | Total Cell Count [1]: 523 and 568 | Population Apoptotic (%) [2]: 42% and 52% | Population Fragmented Nuclei (%) [2]: 3% and 2% | Population Healthy Nuclei (%) [2]: 82% and 80% | Population Hoechst High Intensity Objects (%) [2]: 5% | Population Membrane Permeable-Phenotype (%) [2]: 5% and 3% | Population Mitochondria Different-Phenotype (%) [2]: 34% and 29% | Population Mitotic Cells (%) [2]: 57% and 47% | Population Normal (%) [2]: 94% | Population Pyknosed Nuclei (%) [2]: 14% and 17% | Population Tubulin-Different-Phenotype (%) [2]: 79% and 82% | Total Cell Count [2]: 570 and 542 | Population Apoptotic (%) [3]: 54% and 36% | Population Fragmented Nuclei (%) [3]: 5% and 6% | Population Healthy Nuclei (%) [3]: 83% and 85% | Population Hoechst High Intensity Objects (%) [3]: 7% and 6% | Population Membrane Permeable-Phenotype (%) [3]: 3% and 5% | Population Mitochondria Different-Phenotype (%) [3]: 6% and 4% | Population Mitotic Cells (%) [3]: 45% and 63% | Population Normal (%) [3]: 92% and 93% | Population Pyknosed Nuclei (%) [3]: 10% and 8% | Population Tubulin-Different-Phenotype (%) [3]: 33% and 26% | Total Cell Count [3]: 845 and 846 | Population Apoptotic (%) [4]: 46% and 53% | Population Fragmented Nuclei (%) [4]: 3% and 4% | Population Healthy Nuclei (%) [4]: 84% and 83% | Population Hoechst High Intensity Objects (%) [4]: 5% | Population Membrane Permeable-Phenotype (%) [4]: 3% and 1% | Population Mitochondria Different-Phenotype (%) [4]: 31% and 20% | Population Mitotic Cells (%) [4]: 53% and 46% | Population Normal (%) [4]: 94% | Population Pyknosed Nuclei (%) [4]: 11% and 12% | Population Tubulin-Different-Phenotype (%) [4]: 69% and 64% | Total Cell Count [4]: 762 and 740 | Population Apoptotic (%) [5]: 16% and 24% | Population Fragmented Nuclei (%) [5]: 12% and 11% | Population Healthy Nuclei (%) [5]: 83% and 84% | Population Hoechst High Intensity Objects (%) [5]: 7% | Population Membrane Permeable-Phenotype (%) [5]: 5% and 4% | Population Mitochondria Different-Phenotype (%) [5]: 0% | Population Mitotic Cells (%) [5]: 83% and 75% | Population Normal (%) [5]: 92% | Population Pyknosed Nuclei (%) [5]: 3% | Population Tubulin-Different-Phenotype (%) [5]: 12% and 11% | Total Cell Count [5]: 2086 and 2004 | Population Apoptotic (%) [6]: 26% and 38% | Population Fragmented Nuclei (%) [6]: 9% and 7% | Population Healthy Nuclei (%) [6]: 85% and 86% | Population Hoechst High Intensity Objects (%) [6]: 7% and 8% | Population Membrane Permeable-Phenotype (%) [6]: 3% and 1% | Population Mitochondria Different-Phenotype (%) [6]: 9% | Population Mitotic Cells (%) [6]: 73% and 61% | Population Normal (%) [6]: 92% and 91% | Population Pyknosed Nuclei (%) [6]: 5% | Population Tubulin-Different-Phenotype (%) [6]: 48% and 46% | Total Cell Count [6]: 1391 and 1324

CC(C)c1cc(-c2ccc(F)c3ccccc23)nc(N)n1
Population Apoptotic (%) [1]: 45% and 56% | Population Fragmented Nuclei (%) [1]: 3% | Population Healthy Nuclei (%) [1]: 88% and 87% | Population Hoechst High Intensity Objects (%) [1]: 5% | Population Membrane Permeable-Phenotype (%) [1]: 2% | Population Mitochondria Different-Phenotype (%) [1]: 15% | Population Mitotic Cells (%) [1]: 54% and 43% | Population Normal (%) [1]: 94% | Population Pyknosed Nuclei (%) [1]: 8% and 9% | Population Tubulin-Different-Phenotype (%) [1]: 54% and 59% | Total Cell Count [1]: 775 and 598 | Population Apoptotic (%) [2]: 62% | Population Fragmented Nuclei (%) [2]: 3% and 4% | Population Healthy Nuclei (%) [2]: 78% and 80% | Population Hoechst High Intensity Objects (%) [2]: 7% | Population Membrane Permeable-Phenotype (%) [2]: 1% and 0% | Population Mitochondria Different-Phenotype (%) [2]: 25% and 20% | Population Mitotic Cells (%) [2]: 37% | Population Normal (%) [2]: 92% | Population Pyknosed Nuclei (%) [2]: 18% and 15% | Population Tubulin-Different-Phenotype (%) [2]: 66% and 60% | Total Cell Count [2]: 434 and 448 | Population Apoptotic (%) [3]: 49% and 36% | Population Fragmented Nuclei (%) [3]: 6% and 4% | Population Healthy Nuclei (%) [3]: 88% | Population Hoechst High Intensity Objects (%) [3]: 7% and 9% | Population Membrane Permeable-Phenotype (%) [3]: 2% and 3% | Population Mitochondria Different-Phenotype (%) [3]: 4% and 5% | Population Mitotic Cells (%) [3]: 50% and 63% | Population Normal (%) [3]: 92% and 90% | Population Pyknosed Nuclei (%) [3]: 5% and 6% | Population Tubulin-Different-Phenotype (%) [3]: 34% and 35% | Total Cell Count [3]: 1247 and 898 | Population Apoptotic (%) [4]: 41% and 43% | Population Fragmented Nuclei (%) [4]: 7% and 6% | Population Healthy Nuclei (%) [4]: 84% and 82% | Population Hoechst High Intensity Objects (%) [4]: 7% and 6% | Population Membrane Permeable-Phenotype (%) [4]: 2% and 1% | Population Mitochondria Different-Phenotype (%) [4]: 14% and 12% | Population Mitotic Cells (%) [4]: 58% and 56% | Population Normal (%) [4]: 92% and 93% | Population Pyknosed Nuclei (%) [4]: 8% and 10% | Population Tubulin-Different-Phenotype (%) [4]: 46% and 42% | Total Cell Count [4]: 675 and 625 | Population Apoptotic (%) [5]: 10% and 18% | Population Fragmented Nuclei (%) [5]: 16% and 10% | Population Healthy Nuclei (%) [5]: 81% and 85% | Population Hoechst High Intensity Objects (%) [5]: 9% and 10% | Population Membrane Permeable-Phenotype (%) [5]: 5% | Population Mitochondria Different-Phenotype (%) [5]: 0% and 1% | Population Mitotic Cells (%) [5]: 90% and 81% | Population Normal (%) [5]: 90% and 89% | Population Pyknosed Nuclei (%) [5]: 2% and 4% | Population Tubulin-Different-Phenotype (%) [5]: 17% and 23% | Total Cell Count [5]: 3182 and 1908 | Population Apoptotic (%) [6]: 20% and 37% | Population Fragmented Nuclei (%) [6]: 14% and 10% | Population Healthy Nuclei (%) [6]: 81% and 86% | Population Hoechst High Intensity Objects (%) [6]: 8% and 7% | Population Membrane Permeable-Phenotype (%) [6]: 6% and 2% | Population Mitochondria Different-Phenotype (%) [6]: 2% and 3% | Population Mitotic Cells (%) [6]: 80% and 62% | Population Normal (%) [6]: 91% and 92% | Population Pyknosed Nuclei (%) [6]: 3% and 2% | Population Tubulin-Different-Phenotype (%) [6]: 26% and 24% | Total Cell Count [6]: 1507 and 1327

CC(C)S(=O)(=O)c1ccccc1Nc1nc(N[C@@H]2CCCN(CCCCCCCNC(=O)COc3cccc4c3C(=O)N(C3CCC(=O)NC3=O)C4=O)C2)ncc1Cl (stereo partly drawn)
Population Apoptotic (%) [1]: 72% and 70% | Population Fragmented Nuclei (%) [1]: 2% and 3% | Population Healthy Nuclei (%) [1]: 80% and 76% | Population Hoechst High Intensity Objects (%) [1]: 8% and 16% | Population Membrane Permeable-Phenotype (%) [1]: 0% | Population Mitochondria Different-Phenotype (%) [1]: 61% and 50% | Population Mitotic Cells (%) [1]: 27% and 29% | Population Normal (%) [1]: 91% and 83% | Population Pyknosed Nuclei (%) [1]: 17% and 19% | Population Tubulin-Different-Phenotype (%) [1]: 75% and 73% | Total Cell Count [1]: 378 and 397 | Population Apoptotic (%) [2]: 48% and 67% | Population Fragmented Nuclei (%) [2]: 4% and 5% | Population Healthy Nuclei (%) [2]: 63% and 65% | Population Hoechst High Intensity Objects (%) [2]: 18% and 15% | Population Membrane Permeable-Phenotype (%) [2]: 6% | Population Mitochondria Different-Phenotype (%) [2]: 70% | Population Mitotic Cells (%) [2]: 51% and 32% | Population Normal (%) [2]: 81% and 84% | Population Pyknosed Nuclei (%) [2]: 31% and 29% | Population Tubulin-Different-Phenotype (%) [2]: 48% and 66% | Total Cell Count [2]: 366 and 343 | Population Apoptotic (%) [3]: 65% and 76% | Population Fragmented Nuclei (%) [3]: 3% and 5% | Population Healthy Nuclei (%) [3]: 82% and 79% | Population Hoechst High Intensity Objects (%) [3]: 12% and 14% | Population Membrane Permeable-Phenotype (%) [3]: 1% | Population Mitochondria Different-Phenotype (%) [3]: 65% and 63% | Population Mitotic Cells (%) [3]: 34% and 23% | Population Normal (%) [3]: 87% and 85% | Population Pyknosed Nuclei (%) [3]: 14% and 15% | Population Tubulin-Different-Phenotype (%) [3]: 69% and 67% | Total Cell Count [3]: 385 and 384 | Population Apoptotic (%) [4]: 79% and 70% | Population Fragmented Nuclei (%) [4]: 6% and 3% | Population Healthy Nuclei (%) [4]: 65% and 61% | Population Hoechst High Intensity Objects (%) [4]: 19% | Population Membrane Permeable-Phenotype (%) [4]: 1% and 2% | Population Mitochondria Different-Phenotype (%) [4]: 81% and 87% | Population Mitotic Cells (%) [4]: 20% and 30% | Population Normal (%) [4]: 80% | Population Pyknosed Nuclei (%) [4]: 28% and 34% | Population Tubulin-Different-Phenotype (%) [4]: 85% and 93% | Total Cell Count [4]: 341 and 356 | Population Apoptotic (%) [5]: 78% and 74% | Population Fragmented Nuclei (%) [5]: 3% | Population Healthy Nuclei (%) [5]: 84% and 83% | Population Hoechst High Intensity Objects (%) [5]: 12% and 14% | Population Membrane Permeable-Phenotype (%) [5]: 0% and 1% | Population Mitochondria Different-Phenotype (%) [5]: 66% and 57% | Population Mitotic Cells (%) [5]: 21% and 25% | Population Normal (%) [5]: 87% and 85% | Population Pyknosed Nuclei (%) [5]: 11% and 13% | Population Tubulin-Different-Phenotype (%) [5]: 66% and 57% | Total Cell Count [5]: 316 and 306 | Population Apoptotic (%) [6]: 78% and 74% | Population Fragmented Nuclei (%) [6]: 6% and 5% | Population Healthy Nuclei (%) [6]: 70% and 63% | Population Hoechst High Intensity Objects (%) [6]: 18% and 20% | Population Membrane Permeable-Phenotype (%) [6]: 2% and 1% | Population Mitochondria Different-Phenotype (%) [6]: 73% and 79% | Population Mitotic Cells (%) [6]: 21% and 25% | Population Normal (%) [6]: 81% and 79% | Population Pyknosed Nuclei (%) [6]: 23% and 31% | Population Tubulin-Different-Phenotype (%) [6]: 66% and 77% | Total Cell Count [6]: 296 and 313
